Data on 9 compounds can be found in ChEMBL document CHEMBL1159370, “A novel NO-production-inhibiting triterpene and cytotoxicity of known alkaloids from Euonymus laxiflorus” (J Nat Prod, 2003).

≈ marks a conversion by molar mass, not a printed value.

One data set deals with KB. The experiment in a line: Cytotoxicity against human KB cells. Format: functional. Particulars: read-out: ED50 (the source's name).
The subject of another data set is COLO 205. The experiment in a line: Cytotoxicity against human COLO205 cells. Format: functional. The following applies: read-out: ED50 (the source's name).
The subject of data set [1] is RAW264.7. Kind of data set: Inhibition of LPS/IFN-gamma-induced nitrite accumulation in mouse RAW264.7 cells by Griess reagent assay. Format: functional, cell-based. The essentials:
(§1)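 RAW 264.7 cells were grown in DMEM with 10% heat-inactivated FCS at 37 °C under 5% CO2. Compound (DMSO vehicle, 0.02–0.5%) was added together with LPS (1 µg/mL) plus IFN-γ (50 U/mL) for 24 h. Medium nitrite was measured with Griess reagent (1% sulfanilamide, 0.1% naphthylenediamine, 5% phosphoric acid) at OD550 against sodium nitrite standards. Data are mean ± SEM of six experiments, each in triplicate.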
A general note: The Griess reaction detects nitrite, a stable product of nitric oxide.

In data set [2] the test system is RAW264.7. Kind of data set: Inhibition of LPS/IFN-gamma-induced nitrite accumulation in mouse RAW264.7 cells at 0.2 mg/ml by Griess reagent assay. Format: functional. The essentials:
as §1

Data set [3] can be described thus: Cytotoxicity against mouse RAW264.7 cells assessed as cell viability by MTT reduction assay. Format: cell-based. The following applies: read-out: Activity. The essentials:
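Viability was read by MTT reduction in RAW 264.7 macrophages exposed for 24 h at 37 °C to LPS (1 µg/mL) plus IFN-γ (50 U/mL) with the compound. Results are expressed relative to unstimulated basal control cells. Data are mean ± SEM of six experiments, each in triplicate.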
On the technique in general: Tetrazolium dyes change colour on reduction, which living cells bring about.

Consider `CC(=O)OC[C@]12[C@H](OC(C)=O)[C@H](OC(C)=O)[C@@H]3[C@@H](OC(=O)c4ccccc4)[C@@]14O[C@@]3(C)COC(=O)c1cccnc1[C@@H](C)[C@H](C)C(=O)O[C@@H]([C@H](O)[C@@H]2OC(=O)c1ccccc1)[C@]4(C)O` [EUOJAPONINE C], for which the EC50 in the data set on KB and with COLO 205 was greater than 20 µg/mL in each case.

As to `CC1(C)CC[C@]2(C)CC[C@]3(C)C(=CC(=O)[C@@H]4[C@@]5(C)CCC(=O)C(C)(C)[C@@H]5CC[C@]43C)[C@@H]2C1`, the EC50 with KB and in the data set on COLO 205 was greater than 20 µg/mL throughout.

Take `CC(=O)OC[C@]12[C@H](OC(C)=O)[C@H](OC(C)=O)[C@@H]3[C@@H](OC(=O)c4ccccc4)[C@@]14O[C@@]3(C)COC(=O)c1cccnc1C(C)C(C)C(=O)O[C@@H]([C@H](OC(C)=O)[C@@H]2OC(=O)c1ccccc1)[C@]4(C)O` (some centres undefined): the EC50 with KB and in the data set on COLO 205 was greater than 20 µg/mL in each case.

For `CC(=O)OC[C@]12[C@H](OC(C)=O)[C@H](OC(C)=O)[C@@H]3[C@@H](OC(C)=O)[C@@]14O[C@@]3(C)COC(=O)c1cccnc1C(C)C(C)C(=O)O[C@@H]([C@H](OC(C)=O)[C@@H]2OC(=O)c1ccccc1)[C@]4(C)O` (some centres undefined) [MAYTEINE], the EC50 with KB and with COLO 205 was greater than 20 µg/mL throughout.

Consider `C[C@H]1C(=O)CC[C@@H]2[C@]1(C)CC(=O)[C@H]1[C@@]2(C)CC[C@@]2(C)[C@@H]3CC(C)(C)CC[C@]3(C)CC[C@]12C` [PUTRANJIVADIONE], for which the EC50 in the data set on KB and in the data set on COLO 205 was greater than 20 µg/mL throughout.

As to `CC1(C)[C@@H](O)CC[C@]2(C)[C@H]3CC=C4[C@@H]5C[C@](C)(C(=O)O)C[C@H](O)[C@]5(C)CC[C@@]4(C)[C@]3(C)CC[C@@H]12` [MAYTENFOLIC ACID], the EC50 in the data set with KB and with COLO 205 was greater than 20 µg/mL each time.

Turning to `CC1(C)C(O)CC[C@]2(C)[C@H]3CC=C4[C@@H]5C[C@@]6(C)CC(OC6=O)[C@]5(C)CC[C@@]4(C)[C@]3(C)CC[C@@H]12` (some centres undefined), the EC50 with KB and in the data set on COLO 205 was greater than 20 µg/mL throughout.

Take `CC(=O)OC[C@]12[C@H](O)[C@@H](OC(C)=O)[C@@H]3[C@@H](OC(C)=O)[C@@]14O[C@@]3(C)COC(=O)c1cccnc1[C@@H](C)[C@H](C)C(=O)O[C@@H]([C@H](OC(=O)c1ccc(=O)n(C)c1)[C@@H]2O)[C@]4(C)O` [EMARGINATINE E]: the figures for the EC50 in the data set with KB and with COLO 205 were 1.7 µg/mL (≈ 2.09 µM) and 4.1 µg/mL (≈ 5.03 µM), respectively.

`CO[C@H]1CC[C@]2(C)[C@H]3C(=O)C[C@@H]4C5=CC(C)(C)CC[C@]5(C)CC[C@@]4(C)[C@]3(C)CC[C@H]2C1(C)C` [LAXIFOLONE A] displayed an IC50 with RAW264.7 [1] of 120 µg/mL (≈ 264 µM). The inhibition at 200 µg/mL in the data set on RAW264.7 [2] is greater than 80%. Also, the viability in data set [3] is greater than 95%.

By IC50 is commonly meant the concentration that inhibits the measured activity by half. For orientation: inhibition means the change of the read-out against control, counted positive when it falls. Low readings indicate a response near the control, high ones a response far below the control.
